SMILES strings stand for the structures.

Experimental findings from ChEMBL document CHEMBL1125117, “Substituted 1,3-dihydro-2H-pyrrolo[2,3-b]pyridin-2-ones as potential antiinflammatory agents” (1990) are described below.

Experiment [1] has as its target T1, Polyunsaturated fatty acid 5-lipoxygenase (Homo sapiens) (UniProt P09917).
T1 sequence (whole entry): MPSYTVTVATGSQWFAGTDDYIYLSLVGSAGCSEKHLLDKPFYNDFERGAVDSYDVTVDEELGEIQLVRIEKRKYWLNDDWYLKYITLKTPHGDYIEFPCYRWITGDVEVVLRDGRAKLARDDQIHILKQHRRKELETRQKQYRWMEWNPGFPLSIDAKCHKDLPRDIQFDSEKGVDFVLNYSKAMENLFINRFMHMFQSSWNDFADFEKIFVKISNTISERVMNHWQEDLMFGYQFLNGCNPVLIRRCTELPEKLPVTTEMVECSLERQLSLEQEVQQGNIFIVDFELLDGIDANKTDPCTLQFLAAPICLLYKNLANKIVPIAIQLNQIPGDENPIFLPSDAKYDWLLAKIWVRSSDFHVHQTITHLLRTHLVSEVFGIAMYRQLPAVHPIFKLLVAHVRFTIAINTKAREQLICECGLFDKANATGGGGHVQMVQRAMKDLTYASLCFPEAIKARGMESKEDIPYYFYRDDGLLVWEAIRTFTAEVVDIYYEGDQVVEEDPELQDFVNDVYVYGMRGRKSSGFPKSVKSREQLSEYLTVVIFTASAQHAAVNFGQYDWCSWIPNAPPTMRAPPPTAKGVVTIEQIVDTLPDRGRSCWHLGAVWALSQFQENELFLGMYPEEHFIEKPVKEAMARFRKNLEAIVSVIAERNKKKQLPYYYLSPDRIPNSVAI
The experiment is described as follows: In vitro inhibitory activity against 5-lipoxygenase in human polymorphonuclear (PMN) cells. The settings on record: concentration not given here. In outline:
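Human PMN neutrophils (2×10^7 cells/mL) in HEPES buffer with 1 mM CaCl2, preincubated 4 min with test compound in DMSO vehicle. Then stimulated with [14C]arachidonic acid plus calcium ionophore A23187 for 5 min and stopped with methanol. 5-HETE was quantitated by HPLC. Reported as % inhibition versus vehicle, tested at 15 μM.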

The subject of experiment [2] is Rattus norvegicus. The experiment is described as follows: In vivo inhibitory activity against cells in reverse passive Arthus reaction (RPAR) assay at dose 25 mg/kg in the pleural cavity of rats. The format is functional. The gist of the method: (§1)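 Male rats, five per group, dosed orally 1 h before iv BSA antigen (5 mg). Rabbit anti-BSA IgG (0.5 mg) given intrapleurally 30 min later. At 4 h, pleural exudate volume was measured and neutrophils counted (Coulter) after saline-EDTA lavage. Reported as % reduction in cells and fluid relative to control.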

Experiment [3] has as its system Rattus norvegicus. The experiment is described as follows: In vivo inhibitory activity against fluid in reverse passive Arthus reaction (RPAR) assay at dose 25 mg/kg in the pleural cavity of rats. It counts as functional. In outline:
as §1

Experiment [4] relates to Rattus norvegicus. Briefly: In vivo effect on prostaglandin and leukotriene mediated production in rat pleural cavity was assessed by the inhibition of cell influx in 5-lipoxygenase/ cyclooxygenase at dose 25 mg/kg. It counts as functional. In outline: (§2)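 Rat reversed passive Arthus pleurisy, oral dosing 1 h before challenge. BSA given iv (5 mg), then rabbit anti-BSA IgG intrapleurally 30 min later. At 4 h, exudate was collected into indomethacin/NDGA and its volume recorded. Neutrophils were counted by Coulter counter. TXB2 and LTE4 in ethanol-extracted supernatant were measured by RIA with tritiated recovery spikes. Reported as % inhibition versus control.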

Experiment [5] has as its system Rattus norvegicus. The experiment is described as follows: In vivo effect on prostaglandin and leukotriene mediated production in rat pleural cavity was assessed by the inhibition of fluid volume in 5-lipoxygenase/ cyclooxygenase at dose 25 mg/kg. It counts as functional. The settings on record: for inhibition in vivo at 25 mg/kg: Rattus norvegicus, Pleural cavity. The gist of the method:
as §2

Experiment [6] concerns the target Cyclooxygenase (Homo sapiens) (UniProt P35354+P23219). Briefly: In vitro inhibitory activity against Prostaglandin G/H synthase in human platelets. Further details: concentration or dose not given beside the values. The settings on record: concentration not given here. In outline:
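Human platelets (2×10^5/mL) in HEPES buffer with 0.5 mM EGTA and 1.5 mM CaCl2, incubated 4 min with compound in DMSO vehicle. Then given [14C]arachidonic acid and A23187 ionophore for 5 min and stopped with methanol. HHT was measured by reverse-phase HPLC. Reported as % inhibition of HHT versus vehicle, at 15 μM.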

Experiment [7] has as its system Rattus norvegicus. Briefly: In vivo effect on prostaglandin and leukotriene mediated production in rat pleural cavity was assessed by the inhibition of LTE4 in 5-lipoxygenase/ cyclooxygenase at dose 25 mg/kg. It counts as functional. The gist of the method:
as §2

Experiment [8] relates to Rattus norvegicus. Briefly: In vivo effect on prostaglandin and leukotriene mediated production in rat pleural cavity was assessed by the inhibition of TxB2 in 5-lipoxygenase/ cyclooxygenase at dose 25 mg/kg.
For experiment [9], the system named is Rattus norvegicus. The experiment is described as follows: In vivo antiinflammatory activity against edema formation in the injected(primary) paw of the rat(before edema stimulation) at dose 25 mg/kg. It counts as functional. In outline:
(§3)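 Adjuvant arthritis in rats, prophylactic regimen. Oral dosing began 1 h before challenge and continued for 21 consecutive days. Heat-killed M. tuberculosis in paraffin oil (6 mg/mL), 0.1 mL injected into the left hind paw, with methylcellulose-treated controls. Both hind paw volumes measured by plethysmograph on day 21. Reported as % change relative to control.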

In experiment [10] the test system is Rattus norvegicus. Briefly: In vivo antiinflammatory activity against edema formation in the noninjected(secondary) paw of the rat (before edema stimulation) at dose 25 mg/kg. The format is functional. In outline: as §3
For experiment [11], the system named is Rattus norvegicus. The experiment is described as follows: In vivo effect on prostaglandin and leukotriene mediated production in rat pleural cavity was assessed by the inhibition of TXB2 in 5-lipoxygenase/ cyclooxygenase at dose 25 mg/kg. The format is functional. In outline:
as §2

One may read the inhibition as how much of the control response was suppressed. As usually defined, the inhibition in vivo is the share of the control response that was lost under treatment. Turning to `CC1(C)C(=O)N(c2ccc(F)cc2F)c2ncccc21`, in experiment [1], the inhibition came out at 7%. The inhibition in vivo at 25 mg/kg in the experiment with Rattus norvegicus [2] came out at 61%; in the experiment on Rattus norvegicus [3], 19%.
The corresponding values for `CSC1(C)C(=O)N(c2ccccc2)c2ncccc21` (stereo not drawn) are 21%, 34% and 53%.
As to `CCC1(CC)C(=O)N(c2ccccc2)c2ncccc21`, the inhibition in experiment [1] is 12%. Moreover, the inhibition in vivo at 25 mg/kg was 13% in the experiment on Rattus norvegicus [2] and 0% with Rattus norvegicus [3].
Compound `CC1(C)C(=O)N(c2ccc(Cl)cc2)c2ncc(Br)cc21` returned an inhibition in [1] of 34%. Also, the inhibition in vivo at 25 mg/kg was 29% in the experiment on Rattus norvegicus [2] and 0% with Rattus norvegicus [3].
The compound `CC1(C)C(=O)N(Cc2ccc(Cl)cc2)c2ncccc21` showed an inhibition in [1] of 26%. The inhibition in vivo at 25 mg/kg amounted to 6% in the experiment with Rattus norvegicus [2] and 0% in the experiment on Rattus norvegicus [3].
In turn, `CC1(Cc2ccccc2)C(=O)N(c2ccccc2)c2ncccc21` (stereo not drawn) had an inhibition in experiment [1] of 17%. Also, the inhibition in vivo at 25 mg/kg stood at 9% in the experiment with Rattus norvegicus [2] and 0% with Rattus norvegicus [3].
The compound `CCC1(C)C(=O)N(c2ccccc2)c2ncccc21` (stereo not drawn) had an inhibition in [1] of 13%. Moreover, the results for the inhibition in vivo at 25 mg/kg with Rattus norvegicus [2] and with Rattus norvegicus [3] were 36% and 12%, respectively.
The compound `CC1(C)C(=O)N(c2ccccc2Cl)c2ncccc21` displayed an inhibition in [1] of 0%. In addition, the inhibition in vivo at 25 mg/kg turned out to be 14% in the experiment on Rattus norvegicus [2] and 3% with Rattus norvegicus [3].
On to `CCCCC1(C)C(=O)N(c2ccccc2)c2ncccc21` (stereo not drawn), for which the inhibition in experiment [1] is 13%. The inhibition in vivo at 25 mg/kg is 21% in the experiment on Rattus norvegicus [2] and 5% in the experiment with Rattus norvegicus [3].
The compound `CC1(C)C(=O)N(Cc2ccccc2)c2ncccc21` displayed an inhibition in experiment [1] of 2%. Moreover, the inhibition in vivo at 25 mg/kg with Rattus norvegicus [2] and in the experiment with Rattus norvegicus [3] was 12% each time.
On to `CC1(C)C(=O)N(c2ccc(Cl)cc2Cl)c2ncccc21`, for which the inhibition in experiment [1] came to 20%. Besides, the inhibition in vivo at 25 mg/kg amounted to 16% in the experiment on Rattus norvegicus [2] and 8% with Rattus norvegicus [3].
As for `CC1(C)C(=O)N(c2ccc(Cl)c(Cl)c2)c2ncccc21`, the inhibition in experiment [1] and in experiment [6] was 0% in each case. Besides, the inhibition in vivo at 25 mg/kg with Rattus norvegicus [4] worked out at 26%; in the experiment with Rattus norvegicus [2], 26%; in the experiment with Rattus norvegicus [5] it was 25%; with Rattus norvegicus [3], 25%; in the experiment on Rattus norvegicus [7] it was 46%. Further, the TxB2 inhibition with Rattus norvegicus [8] was 44%.
Compound `CC1(F)C(=O)N(c2ccccc2)c2ncccc21` (stereo not drawn) returned an inhibition in experiment [1] of 0%. Besides, the figures for the inhibition in vivo at 25 mg/kg in the experiment with Rattus norvegicus [2] and in the experiment with Rattus norvegicus [3] were 50% and 35%, respectively.
For the compound `CC1(C)C(=O)N(c2cc(Cl)cc(Cl)c2)c2ncccc21`, the inhibition in vivo at 25 mg/kg worked out at 49% with Rattus norvegicus [2] and 33% with Rattus norvegicus [3].
`Cc1c(Cl)cccc1N1C(=O)C(C)(C)c2cccnc21` registered an inhibition in experiment [1] of 7%. For the same compound, the inhibition in vivo at 25 mg/kg in the experiment with Rattus norvegicus [2] worked out at 14%; with Rattus norvegicus [3], 0%.
On to `CC1(C)C(=O)N(c2ccc(Br)cc2)c2ncccc21`, for which, in experiment [1], the inhibition came to 11%. The inhibition in vivo at 25 mg/kg in the experiment with Rattus norvegicus [2] turned out to be 46%; with Rattus norvegicus [3] it was 55%.
In the case of `CSc1ccc(N2C(=O)C(C)(C)c3cccnc32)cc1`, the inhibition in [1] was found to be 23%. Besides, the inhibition in vivo at 25 mg/kg in the experiment on Rattus norvegicus [2] came to 29%; with Rattus norvegicus [3] it was 37%.
`CC(C)c1ccc(N2C(=O)C(C)(C)c3cccnc32)cc1`: in experiment [1], the inhibition was found to be 0%. Also, the results for the inhibition in vivo at 25 mg/kg in the experiment with Rattus norvegicus [2] and with Rattus norvegicus [3] were 29% and 6%, respectively.
The corresponding values for `CC1(C)C(=O)N(c2ccc(S(C)(=O)=O)cc2)c2ncccc21` are 13%, 42% and 0%.
The corresponding values for `CC1(C)C(=O)N(c2cccc(C(F)(F)F)c2)c2ncccc21` are 34%, 35% and 10%.
In the case of `COCCSC1(C)C(=O)N(c2ccccc2)c2ncccc21` (stereo not drawn), in [1], the inhibition came out at 0%. The inhibition in vivo at 25 mg/kg amounted to 26% with Rattus norvegicus [2] and 23% in the experiment with Rattus norvegicus [3].
With `CC1(C)C(=O)N(c2cccc(Cl)c2)c2ncccc21`, the inhibition in [1] was 3%; in experiment [6], 0%. In addition, the inhibition in vivo at 25 mg/kg in the experiment with Rattus norvegicus [4] was 51%; in the experiment on Rattus norvegicus [2], 51%; in the experiment with Rattus norvegicus [5] it was 49%; with Rattus norvegicus [9], 0%; with Rattus norvegicus [3] it was 49%; in the experiment on Rattus norvegicus [7], 59%. Also, at 25 mg/kg the inhibition in vivo in the experiment with Rattus norvegicus [10] was 31%. For the same compound, the TxB2 inhibition in the experiment with Rattus norvegicus [8] is 62%.
Regarding `CC1C(=O)N(c2ccccc2)c2ncccc21` (stereo not drawn), in [1], the inhibition worked out at 0%. In addition, the inhibition in vivo at 25 mg/kg in the experiment with Rattus norvegicus [2] was determined as 29%; in the experiment with Rattus norvegicus [3], 18%.
For `CC1(C)C(=O)N(c2ccc(Cl)cc2)c2ccccc21`, the inhibition in vivo at 25 mg/kg with Rattus norvegicus [2] and with Rattus norvegicus [3] was 0% in each case.
For the compound `COc1ccc(N2C(=O)C(C)(C)c3cccnc32)cc1`, in [1], the inhibition worked out at 11%. Moreover, the inhibition in vivo at 25 mg/kg worked out at 63% with Rattus norvegicus [4]; 63% in the experiment on Rattus norvegicus [2]; 0% in the experiment on Rattus norvegicus [9]; 42% with Rattus norvegicus [3]; 34% in the experiment with Rattus norvegicus [11]; 0% with Rattus norvegicus [10].
In turn, `C[S+]([O-])c1ccc(N2C(=O)C(C)(C)c3cccnc32)cc1` (stereo not drawn) returned an inhibition in experiment [1] of 11%. In addition, the inhibition in vivo at 25 mg/kg in the experiment on Rattus norvegicus [2] turned out to be 39%; with Rattus norvegicus [3] it was 0%.
The term Inhibition denotes the percentage by which the read-out fell short of the control. For `CN1C(=O)C(C)(C)c2cccnc21`, the inhibition in vivo at 25 mg/kg with Rattus norvegicus [4] was found to be 69%; with Rattus norvegicus [2], 69%; in the experiment on Rattus norvegicus [5], 53%; in the experiment with Rattus norvegicus [3], 53%; with Rattus norvegicus [11] it was 17%. For the same compound, the Inhibition in the experiment with Rattus norvegicus [5] (25 mg/kg) was found to be 53%.
Turning to `CC(C)N1C(=O)C(C)(C)c2cccnc21`, in [1], the inhibition was 6%. Further, the inhibition in vivo at 25 mg/kg came to 34% with Rattus norvegicus [2] and 14% in the experiment on Rattus norvegicus [3].
Consider `CC1(C)C(=O)Nc2ncccc21`, for which the values for the inhibition in vivo at 25 mg/kg in the experiment on Rattus norvegicus [2] and in the experiment on Rattus norvegicus [3] were 46% and 38%, respectively.
In the case of `CC1(C)C(=S)N(c2ccc(Cl)cc2)c2ncccc21`, the inhibition in [1] was determined as 17%. Also, the inhibition in vivo at 25 mg/kg in the experiment with Rattus norvegicus [2] was determined as 41%; in the experiment with Rattus norvegicus [3], 42%.
Turning to `CC1(Sc2ccccc2)C(=O)N(c2ccccc2)c2ncccc21` (stereo not drawn), the inhibition in vivo at 25 mg/kg with Rattus norvegicus [2] and in the experiment with Rattus norvegicus [3] was 0% each time.
